Results from different studies.
Compare with care: the assays were run in different laboratories.
Target: Rhodopsin kinase GRK7 (GRK7, Homo sapiens, UniProt Q8WTQ7)
One construct used (Q8WTQ7 1-553): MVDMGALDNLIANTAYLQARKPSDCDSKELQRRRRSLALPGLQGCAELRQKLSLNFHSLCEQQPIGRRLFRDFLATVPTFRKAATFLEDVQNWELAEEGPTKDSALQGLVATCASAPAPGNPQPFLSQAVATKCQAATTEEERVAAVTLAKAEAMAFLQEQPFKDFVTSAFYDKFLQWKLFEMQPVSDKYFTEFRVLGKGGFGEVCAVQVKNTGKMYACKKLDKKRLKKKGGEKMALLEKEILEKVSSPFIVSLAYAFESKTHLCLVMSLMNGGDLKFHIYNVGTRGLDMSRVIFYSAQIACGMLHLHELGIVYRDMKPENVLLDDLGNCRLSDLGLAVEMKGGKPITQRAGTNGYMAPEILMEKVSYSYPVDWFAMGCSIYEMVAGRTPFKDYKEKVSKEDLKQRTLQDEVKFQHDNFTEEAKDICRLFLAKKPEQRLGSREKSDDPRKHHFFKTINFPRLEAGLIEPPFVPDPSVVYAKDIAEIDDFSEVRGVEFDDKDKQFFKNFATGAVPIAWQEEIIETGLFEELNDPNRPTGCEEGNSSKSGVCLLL

CCCOc1ccc([C@@H]2[C@@H](C(=O)O)[C@H](c3ccc4c(c3)OCO4)CN2CC(=O)Nc2c(CC)cccc2CC)cc1  remaining binding (cell-free assay, competition with immobilised ligand; 1 µM): 99%
C[C@@H](c1ccc(-n2cnc3c(N)ncnc32)cc1)N1CCc2nn(C)c(Cc3ccccc3)c2C1=O  remaining binding (binding, competition with immobilised ligand; 0.1 µM): 72%
CN(C)c1nccc(-c2cnn3ncccc23)n1  remaining binding (binding; 1 µM): 100%
C[C@H](c1ccc(F)cc1)N(Cc1cccc(C(=O)O)c1)C(=O)c1cnc2ccccc2c1  remaining binding (cell-free assay, competition with immobilised ligand; 1 µM): 100%
O=C(NCCCN1CCOCC1)c1ccc(Nc2ncc(Cl)c(-c3ccc(Cl)s3)n2)cc1  remaining binding (binding, competition with immobilised ligand; 1 µM): 90%
CN(c1nccc(-c2cnn3ncccc23)n1)C1CC1  remaining binding (binding; 1 µM): 100%
COc1ncc2cc3ccccc3nc2c1C#N  remaining binding (cell-free assay, competition with immobilised ligand; 5 µM): 100%
NS(=O)(=O)c1cc(NC(=O)Cc2ccccc2)ccc1Oc1cccc(Cl)c1  remaining binding (cell-free assay, competition with immobilised ligand; 1 µM): 77%
c1cnn2ncc(-c3ccnc(N4CCC45COC5)n3)c2c1  remaining binding (binding; 1 µM): 66%
c1cncc(-c2cccc(Nc3nccc(NC4CCCCC4)n3)c2)c1  remaining binding (binding, competition with immobilised ligand; 10 µM): 16%
CC1CCCN1c1nccc(-c2cnn3ncccc23)n1 (stereo not shown)  remaining binding (binding; 1 µM): 100%
Nc1ncc2c(n1)-c1c([nH]c3ccc(C#CC4CC4)cc13)CCCC2  remaining binding (binding, competition with immobilised ligand; 1 µM): 93%
N[C@@H]1CCN(c2nccc(-c3cnn4ncccc34)n2)C1  remaining binding (binding; 1 µM): 100%
O=C(c1ccc(Nc2nccc(-c3cc4ccccc4s3)n2)cc1)N1CCC(N2CCCC2)CC1  remaining binding (binding, competition with immobilised ligand; 1 µM): 79%
COc1ccnn2ncc(-c3ccnc(N(C)C)n3)c12  remaining binding (binding; 1 µM): 94%
O=C(NCC1CCOCC1)c1n[nH]cc1NC(=O)c1c(F)cccc1F  remaining binding (binding, competition with immobilised ligand; 1 µM): 89%
CN(C)CC#Cc1ccc(OCCCc2sc(N3CCc4cccc(C(=O)Nc5nc6ccccc6s5)c4C3)nc2C(=O)O)c(F)c1  remaining binding (cell-free assay, competition with immobilised ligand; 1 µM): 97%
COc1cnc(Nc2cccc(S(N)(=O)=O)c2)nc1N1CCN(c2ccccc2)C(=O)C1  remaining binding (binding, competition with immobilised ligand; 1 µM): 61%
COc1cc(-c2cn(C3CCc4c(F)cccc4N(CC(F)(F)F)C3=O)nn2)ccc1-n1cnc(C)c1 (stereo not shown)  remaining binding (cell-free assay, competition with immobilised ligand; 1 µM): 100%
F[C@@H]1CCN(c2nccc(-c3cnn4ncccc34)n2)C1  remaining binding (binding; 1 µM): 100%
Cc1cnc(Nc2ccc(C(=O)N3CCC(N4CCCC4)CC3)cc2)nc1-c1cc2ccccc2s1  remaining binding (binding, competition with immobilised ligand; 1 µM): 29%
O=C(Nc1cccnn1)N1CC(C/C=C/c2cncc(Oc3ccc(C(F)(F)F)cn3)n2)C1  remaining binding (cell-free assay, competition with immobilised ligand; 1 µM): 85%
